Assay outcomes deposited in PubChem BioAssay by Broad Institute.
Cneo AK release: Cryptococcus neoformans cell lysis inducers, primary screen, AK release luminescence, single concentration | C. neoformans lysis, adenylate kinase release luminescence, 4 h; normalised: neutral wells 0, clomiphene wells 100 | lysis activity, % at 15 µM | 360,000 compounds, 0.2% hits | AID 651654, 2012;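 active = mean lysis activity across replicates of at least 80%, whatever share of replicates individually reach that level; inactive = mean lysis activity below 80%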
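Material: C. neoformans cells | Amount: Yeast cell density of 5 × 10^6 cells/mL | Medium: Fresh YPD growth medium | Dosing: Single dose | Times: Static 4 h at 37 °C with compound, 1 h detection | Detection: AK luminescence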
HIV Env fusion: inhibitors of HIV-1 Env-driven cell-cell fusion, primary screen, HeLa-JRFL effector, CEM21 target cells, luciferase; 360,000 compounds, 1.1% hits; inhibition, % at 12.3 µM;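 active = mean replicate inhibition score of at least 50 and every replicate individually at or above 50; inconclusive = only one of the two criteria met; inactive = mean below 50 and not all replicates reaching 50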
rRNA inh HTS: reduced GFP signal of wild-type E. coli, primary screen, bacterial rRNA inhibitor project, GFP/RFP fluorescence, OD600, single point | E. coli WT GFP vs humanized-ribosome RFP mutants, 24 h; stronger effect = lower value; DMSO median 0, no signal -100 | GFP signal change (wild-type ribosome), % (no concentration beside the values) | 350,000 compounds, 1.6% hits | AID 720706, 2013;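 active = significant combined selectivity score with lowered wild-type GFP, culture density cut under 30%, mutant RFP and density less affected; inactive = any of these conditions unmet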
miR122 inh: miR-122 Renilla sensor signal increase in Huh7, primary screen, miR-122 inhibitor project, cell-based, single point, plate reader; Huh7 miR-122 Renilla luciferase sensor, 48 h; neutral wells = 0, positive control = 100; activation (reporter increase), % at 12.5 µM; 340,000 compounds, 0.3% hits; AID 602342, 2012;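 active = mean replicate activation score at least 90 and every replicate individually at or above 90; inconclusive = only one of the two criteria met; inactive = neither criterion met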;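 note: higher luciferase means less miR-122 activity so hits act as miR-122 inhibitors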
GSIS activator: GLuc luminescence reporter in INS-1E cells, primary screen for activators of glucose-dependent secretion of insulin; 370,000 compounds, 0.61% hits; INS-1E GLuc reporter insulin secretion, 2-3 h; activation, % at 16.6 µM;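 active = lowest replicate activation of at least 40%, so every replicate reaches that level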
F508del corr: F508del CFTR correction, initial screen, CFBE line, single point; AID 720511, 2013; 350,000 compounds, 0.36% hits; activity (quench increase), % at 7.58 µM; CFBE cells, YFP halide quenching; stimulated with forskolin plus potentiator P3; % fluorescence drop versus neutral controls;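 active = mean added fluorescence quench of at least 8% versus neutral control, with both replicates also reaching 8%; inconclusive = only one of the mean or replicate conditions met; inactive = mean below 8% and not both replicates reaching 8%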;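 note: cells transiently co-express mutant CFTR-F508del with the halide-sensitive YFP; corrector assay measuring rescue of mutant channel to the surface after 24 h compound exposure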
Of the large screens only hits and unclear results are named; the others gave an inactive call; [ ] = remark or other dose. An excerpt weighted towards active compounds, which were near 3.1% of everything screened.

CCc1c(C)nc2ncnn2c1NCCc1ccc(OC)cc1	rRNA inh HTS -27.0, F508del corr 10.6 (no result: HIV Env fusion)
O=C(C[C@@H]1C[C@@H]2c3cc(NC(=O)C4CCOCC4)ccc3O[C@@H]2[C@H](CO)O1)NCc1ccc(Oc2ccccc2)cc1	none
CS(=O)(=O)Nc1ccc2c(c1)[C@@H]1C[C@@H](CC(=O)NCc3ccc(Cl)cc3)O[C@@H](CO)[C@@H]1O2	none
Cc1ccc(S(=O)(=O)N(CC(=O)N2CCC(C)CC2)c2cccc(C)c2)cc1	miR122 inh 144 (no result: rRNA inh HTS, GSIS activator, F508del corr)
N#Cc1cc([N+](=O)[O-])ccc1N1CCN(c2ccccc2O)CC1	rRNA inh HTS -24 (no result: miR122 inh)
O=C(COC(=O)CCC1CCCC1)Nc1nc2c(F)c(F)c(F)cc2s1	Cneo AK release 91 (no result: rRNA inh HTS, F508del corr)
COc1ccc(Cl)cc1NC(=O)CN(C)C(=O)c1sc2ccccc2c1Cl	none
COc1cc(OC)c(C(=O)C=Cc2ccc(OC)c(OC)c2)c(OC)c1	rRNA inh HTS -10.7
CC(C)Cn1cnc2c(c1=N)C(c1ccccc1)C1=C(CC(C)(C)CC1=O)O2 (stereo not given)	rRNA inh HTS -38 (no result: Cneo AK release, miR122 inh)
Cn1c(SCc2cccc(F)c2)nnc1-c1ccccn1	none (no result: rRNA inh HTS, GSIS activator, F508del corr)
CCN1C(=O)c2cccc3c(S(=O)(=O)Nc4ccccc4)ccc1c23	miR122 inh 151 (no result: HIV Env fusion, rRNA inh HTS, GSIS activator, F508del corr)
CCc1nc2ccccc2c(=O)n1NC(=O)c1c(O)c2ccccc2n(CC)c1=O	rRNA inh HTS -30 (no result: Cneo AK release, miR122 inh)
CNS(=O)(=O)c1cccc(C(=O)OCc2csc(-c3ccccc3)n2)c1	none (no result: HIV Env fusion, rRNA inh HTS, F508del corr)
O=S(=O)(c1ccc(Cl)cc1)N1CCC2(CC1)OCCN2S(=O)(=O)c1cccs1	miR122 inh 135 (no result: Cneo AK release)
Cc1cccc(NC(=O)Nc2ccccc2)n1	none
O=S(=O)(c1ccccc1)N(CC1CO1)c1cc(Cl)ccc1Cl (stereo not given)	none
O=C(Nc1nc(-c2ccccn2)cs1)c1cc(Cl)ccc1[N+](=O)[O-]	none (no result: Cneo AK release, miR122 inh)
C[C@H](CO)N1C[C@H](C)[C@@H](CN(C)S(=O)(=O)c2ccc(F)cc2)Oc2ccc(NC(=O)CCCCCC(=O)Nc3ccccc3N)cc2C1=O	none (no result: Cneo AK release, HIV Env fusion, miR122 inh)
O=c1c2ccccc2nc(-c2ccco2)n1/N=C/c1ccco1	GSIS activator 54.5 (no result: HIV Env fusion, rRNA inh HTS, F508del corr)
O=C(COc1ccccc1-c1ccccc1)N/N=C/c1cccnc1	none (no result: Cneo AK release, miR122 inh)
Cn1c(SCc2cccc(Br)c2)nnc1-c1ccccn1	rRNA inh HTS -35
C[C@H](CO)N1C[C@H](C)[C@H](CN(C)Cc2ccc(O)cc2)OCc2cnnn2CCCC1=O	none
CO[C@H]1CN(C)C(=O)c2ccc(NS(=O)(=O)c3cn(C)cn3)cc2OC[C@H](C)N(CCC(F)(F)F)C[C@@H]1C	none (no result: Cneo AK release, HIV Env fusion, miR122 inh)
CCCCn1c(SCC(=O)Nc2ccc3c(c2)OCO3)nc2c1c(=O)n(C)c(=O)n2C	HIV Env fusion 79 (no result: rRNA inh HTS, GSIS activator, F508del corr)
CCCNC(=O)C[C@H]1CC[C@@H]2[C@H](COc3ccc(NC(=O)Nc4ccccc4)cc3C(=O)N2C)O1	none
O=[N+]([O-])c1cc(Br)cc(C=Nc2ccc3c(c2)OCO3)c1O	rRNA inh HTS -30
CCCOC(=O)C1C2C=CC(C3CC23)C1C(=O)OCC(=O)c1ccccc1 (stereo not given)	HIV Env fusion 62 (no result: rRNA inh HTS, GSIS activator, F508del corr)
COc1ccc(S(=O)(=O)CC(=O)c2cc3cc(Br)ccc3oc2=O)cc1	rRNA inh HTS -22 (no result: miR122 inh)
COCC(C)n1c(SCC(=O)NC(=O)Cc2ccccc2)nc2ccccc2c1=O (stereo not given)	miR122 inh 144
CCOc1ccc(/C=C/C(=O)c2ccc(-c3ccccc3)cc2)cc1	GSIS activator 47 (no result: Cneo AK release, rRNA inh HTS, miR122 inh, F508del corr)
C[C@H](CO)N1C[C@H](C)[C@H](CN(C)S(=O)(=O)c2cn(C)cn2)Oc2ccc(NC(=O)Nc3cccc4ccccc34)cc2CC1=O	none
Cc1cccc(NC(=O)CC2C(=O)NCCN2C(=O)Nc2ccc(Cl)cc2)c1 (stereo not given)	rRNA inh HTS -32
N#CC1=C(N)Oc2cc(N)ccc2C1c1cccc(F)c1 (stereo not given)	F508del corr 10.3
COc1ccccc1N1CCN(C(=O)c2ccco2)CC1	none
COC(=O)[C@@H](CC(C)C)N(Cc1ccccc1)S(=O)(=O)N(Cc1ccccc1)[C@@H](CC(C)C)C(=O)OC	HIV Env fusion 85
Nc1ccc(C(=O)OCc2nc3cc4ccccc4cc3[nH]2)cc1	none (no result: Cneo AK release)
O=C(Cn1cnc2c(OCc3ccccc3)ncnc21)NCc1ccccn1	GSIS activator 41
CN(Cc1ccccc1)c1nc(CN2CCOCC2)nc2scc(-c3ccccc3)c12	none (no result: rRNA inh HTS, F508del corr)
N#CC(C#N)=C(Nc1ccc(F)cc1)SCc1cccc(F)c1	HIV Env fusion 61.1 (no result: Cneo AK release, rRNA inh HTS, miR122 inh, F508del corr)
CCC(=O)N1C[C@H](O)COC[C@H]2O[C@@H](CC(=O)NCC3CCCCC3)CC[C@@H]21	none
COCC(=O)Nc1ccc2c(c1)C(=O)N(C)[C@H]1CC[C@@H](CC(=O)NCCc3ccncc3)O[C@H]1CO2	none (no result: HIV Env fusion)
COc1nc(-c2ccccc2Cl)ccc1C#N	HIV Env fusion 56 (no result: rRNA inh HTS, GSIS activator, F508del corr)
COCC#Cc1ccc([C@@H]2[C@@H](CO)N3C(=O)CN(C(=O)C4CCOCC4)C[C@H]23)cc1	none (no result: Cneo AK release, HIV Env fusion, miR122 inh)
C[C@H](CO)N1C[C@H](C)[C@H](CN(C)C(=O)Nc2ccc(C(F)(F)F)cc2)Oc2ccc(NC(=O)Nc3ccc(C(F)(F)F)cc3)cc2CC1=O	none
Clc1ncnc2scc(-c3ccccc3)c12	none (no result: rRNA inh HTS, GSIS activator, F508del corr)
CCC(C)[C@H](NC(=O)N1CCn2c1nc1ccccc12)C(=O)NCCc1ccc(OC)c(OC)c1 (stereo not given in full)	rRNA inh HTS -20
CCN(CC)c1ccc(Nc2cc3n(c(=O)n2)CCc2cc(OC)c(OC)cc2-3)cc1	none (no result: Cneo AK release, miR122 inh)
